CendR NRP1 mod = alters CendR peptide binding to human NRP-1. actives 0.85% (n = 360,000). inhibition, % at 25 µM. O14786. FAM-RPARPAR peptide binding to NRP-1, fluorescence polarization. AID 602438;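 active = inhibition or corrected inhibition above about 18%, plus a signal ratio from 0.5 to 1.5, limit read from the data, passing the limit was not always enough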
ATG4B inh = ATG4B (human) cysteine protease inhibition; ATG4B cleavage of LC3-PLA2, NBD-HPC fluorescence, 1 h; inhibition, % at 8.33 µM; actives 0.51% (n = 340,000); AID 504462; in the data active = inhibition above about 40%
Arrestin-AP2 inh = human beta-arrestin and AP2 interaction inhibition. FITC-arrestin peptide / GST-AP2 beads, flow cytometry; AP2 beta2 appendage carries R879A mutation. inhibition, % at 10 µM. actives 0.31% (n = 340,000). AID 504490;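 active = inhibition above a set limit, near 3 SD of compounds lacking own fluorescence, cut at about 54% in these data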;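 note: plate controls were DMSO wells for no effect and 5 µM unlabelled arrestin peptide for full effect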
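System: GST-AP2 R879A glutathione beads | Also added: FITC-arrestin peptide, 50 nM | Times: 12 min plus 1 h, RT | Signal: Bead flow cytometry, FITC channel | Buffer or medium: PBS with 0.05% Tween 20 and 0.1% BSA | Read-out basis: Percent drop in bead-associated FITC signal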
ABCB6 inh MLPCN = human ABCB6 transporter inhibition. K562-ABCB6 porphyrin accumulation, flow cytometry, 1 h; hits give low values. AID 602162. fluorescence ratio to DMSO, % at 10 µM. actives 0.19% (n = 360,000). Q9NP58;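 active = fluorescence ratio to DMSO below 75%, the collection mean minus 3 SD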;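 note: signal is porphyrin accumulated inside mitochondria; 100% equals median channel fluorescence of DMSO control wells; lower ratio means ABCB6 inhibition with less porphyrin fluorescence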
Target sequence (Q9NP58 whole entry, looked up): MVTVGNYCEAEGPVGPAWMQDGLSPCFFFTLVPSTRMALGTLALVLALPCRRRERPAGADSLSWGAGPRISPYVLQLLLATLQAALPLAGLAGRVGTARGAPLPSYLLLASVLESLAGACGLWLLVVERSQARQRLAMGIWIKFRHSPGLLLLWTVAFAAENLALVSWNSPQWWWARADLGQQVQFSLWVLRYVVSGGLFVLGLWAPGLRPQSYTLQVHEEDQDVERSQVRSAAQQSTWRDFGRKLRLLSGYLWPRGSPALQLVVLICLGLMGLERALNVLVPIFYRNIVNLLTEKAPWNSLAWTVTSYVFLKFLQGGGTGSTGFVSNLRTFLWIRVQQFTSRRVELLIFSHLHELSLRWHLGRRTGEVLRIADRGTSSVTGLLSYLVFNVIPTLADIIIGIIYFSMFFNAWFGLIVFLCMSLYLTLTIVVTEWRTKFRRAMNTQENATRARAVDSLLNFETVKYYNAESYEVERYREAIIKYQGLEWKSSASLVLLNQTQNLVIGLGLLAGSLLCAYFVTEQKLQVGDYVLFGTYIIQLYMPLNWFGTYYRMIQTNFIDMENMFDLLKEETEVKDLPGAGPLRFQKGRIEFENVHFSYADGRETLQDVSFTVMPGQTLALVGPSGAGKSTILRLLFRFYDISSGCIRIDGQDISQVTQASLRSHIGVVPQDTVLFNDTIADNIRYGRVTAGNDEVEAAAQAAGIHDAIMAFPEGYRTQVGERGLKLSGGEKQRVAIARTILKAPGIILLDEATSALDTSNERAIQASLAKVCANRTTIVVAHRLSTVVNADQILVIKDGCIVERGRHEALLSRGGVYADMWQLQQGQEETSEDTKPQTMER
Granule exo inh = lytic granule exocytosis inhibition; TALL-104 LAMP-1 surface exposure, flow cytometry; cells stimulated with thapsigargin and PMA; inhibition, % at 10 µM; actives 0.66% (n = 360,000); AID 651702;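 active = inhibition above about 55%, limit read from the data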
Myeloid diff 2 = myeloid differentiation induction; ER-HoxA9 myeloid progenitors, lysozyme-GFP differentiation, flow cytometry; actives 1% (n = 360,000); calls only at 10 µM; AID 624256;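 active = normalized GFP-positive differentiation at or above the plate's own cutoff, the solvent-only control mean plus 3 SD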;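 note: cells exposed to compound for four days before flow analysis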
Myeloid diff = compounds promoting myeloid differentiation. calls only. actives 2% (n = 2,300). shares compounds with Myeloid diff 2. AID 651706. ER-HoxA9 myeloid progenitors, GFP/Mac1 double-positive flow;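 active = share of green or green-and-red cells above 9 and 9% in run 1 or 4 and 3% in run 2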
GFP autofluor = counter-screen for myeloid differentiation promoters: compound fluorescence; shares compounds with Myeloid diff 2; fluorescence response, % (concentration not given with the values); ER-HoxA9 myeloid progenitors, no estrogen, GFP autofluorescence flow cytometry; vehicle wells 0%, positive control 100%; actives 7.4% (n = 2,300);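 active = over 5% cells positive for green fluorescent reporter, or over 2% positive for both it and APC stain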;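 note: range taken on the double positive population between DMSO and positive control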
Active calls of the source: *; i = inactive; . = no result given; + = active, no number. This is a sample that favours compounds with a hit; in the whole collection about 3.3% have one here.

SMILES | CendR NRP1 mod | ATG4B inh | Arrestin-AP2 inh | ABCB6 inh MLPCN | Granule exo inh | Myeloid diff 2 | Myeloid diff | GFP autofluor
COc1cc(NC(=O)c2cc3nc(C4CC4)cc(C(F)(F)F)n3n2)c(OC)cc1Cl | 15.6 | 5.5 | 1.7 | 107.0 | 8.1 | i | i | 0.0
COc1ccc(NC(=O)c2c(-c3ccccc3Cl)noc2C)c(OC)c1 | 1.5 | 4.7 | -5.9 | 97.0 | 11.6 | i | . | .
COc1ccc(CN2c3c(Br)cccc3C(=O)CS2(=O)=O)cc1 | 5.7 | -4.6 | -3.4 | 97.0 | 2.4 | + | i | 0.3
Cc1ccc(CNC(=S)Nc2ccc(C)c([N+](=O)[O-])c2)cc1 | 7.4 | 7.7 | 13.2 | 101.0 | -2.3 | i | . | .
Nc1cc(N)cc(C(=O)c2ccccc2)c1 | 16.9 | . | . | 96.0 | -8.4 | i | . | .
COc1ccccc1-c1nn(-c2ccccc2)cc1C(=O)N1CCN(C(=O)c2ccco2)CC1 | 1.3 | -1.5 | 1.9 | 101.0 | 2.9 | i | i | 0.4
Nn1cnnc1SC1CCCCC1NS(=O)(=O)c1ccccc1 (centres undefined) | 4.2 | 4.5 | 2.8 | 101.0 | -1.5 | + | i | 0.6
COc1cccc(Cn2cnc(-c3ccccc3OC)c2C2CC2)c1 | -0.9 | . | . | 97.0 | 3.7 | i | . | .
Cc1ccc(-c2ccc([C@H]3[C@@H]4C=CCC[C@@]4(C)C(=O)N3Cc3ccccc3)c(F)c2)cc1 | 8.2 | 17.6 | 4.8 | 95.0 | -40.8 | i | . | .
O=C(Nc1sc2c(c1C(=O)NCC1CCCO1)CCCC2)c1cccs1 (centres undefined) | -3.6 | -7.4 | -5.9 | 105.0 | 14.1 | i | i | 0.0
CCN1C(=S)SC(=O)C1=C1C=C(C)N(CCO)C(C)=C1 | -18.7 | -0.4 | 15.9 | 100.0 | 0.7 | i | i | 0.0
c1ccc(OCCNc2nc(NCC3CC3)nc3cc(-c4ccccc4)sc23)cc1 | -8.4 | . | . | 89.0 | 50.2 | i | . | .
CCOCCn1c(CN(Cc2ccccc2)Cc2ccccc2)nc2c1c(=O)[nH]c(=O)n2C | -4.2 | 6.6 | 14.7 | 102.0 | 3.5 | + | i | 0.3
c1ccc(C2=Nn3c(nnc3-c3ccccn3)SC2)cc1 | 2.8 | -4.0 | -2.3 | 93.0 | -2.5 | i | i | 0.0
COc1ccc(Cn2nnnc2CN2CCc3ccccc32)cc1 | 9.8 | -6.2 | 16.4 | 108.0 | -3.5 | + | i | 3.2
COc1ccc(-n2c(SCC(N)=O)nnc2-c2ccc(NS(=O)(=O)c3ccc(C)cc3)cc2)cc1 | -0.1 | 6.0 | 8.4 | 100.0 | 1.7 | + | i | 0.3
COc1ccccc1N1C(=O)S/C(=C\c2ccc(C)s2)C1=O | -104.9 | 3.0 | 38.9 | 149.0 | 4.8 | i | i | 2.3
CCOC(=O)[C@H]1[C@H]2COc3cc(OC)ccc3[C@@H]2N2C(=O)CN(CCc3c[nH]c4ccccc34)C(=O)[C@@]12C | -0.3 | -13.3 | -1.2 | 100.0 | -4.0 | i | i | 0.4
Cc1nc(SCC(=O)N(C)C2(C#N)CCCCC2)c2ccccc2n1 | -40.6 | -6.5 | -2.6 | 106.0 | 19.9 | i | i | 3.9
C[C@@H]1CCCCO[C@@H](CN(C)S(C)(=O)=O)[C@@H](C)CN([C@H](C)CO)C(=O)c2cc(N(C)C)ccc2O1 | 11.6 | . | . | 101.0 | -2.7 | i | . | .
COc1ccc(C(=O)OCC(=O)N2CCCCC2)cc1[N+](=O)[O-] | 12.1 | 0.4 | -9.4 | 97.0 | -3.0 | i | . | .
Cc1cc(C)c(C)c(S(=O)(=O)N2CCC(C(=O)Nc3ccc(S(=O)(=O)N4CCOCC4)cc3)CC2)c1C | -16.9 | -14.1 | 10.0 | 99.0 | -11.7 | i | i | 0.0
COc1ccc(OC)c(Nc2nc(NCc3ccco3)c3ccccc3n2)c1 | -8.2 | -10.2 | -1.8 | 122.0 | 9.8 | i | . | .
COc1ccccc1OCc1nnc(SCC(=O)N2CCCC2)o1 | 19.7 | -3.4 | -1.0 | 96.0 | -12.8 | i | . | .

Bioassay records from PubChem.
